Where “and” joins values, the source holds several entries; their conditions need not be identical. Equal entries are not always repeated. Blank lines part the entries; values can stand above or below the compound they belong to.
Columns and labels:
Mus musculus [1] = assay: Anticonvulsant activity against tonic phase of the audiogenic seizures in DBA / 2 mice 30 min after ip administration at a dose range 10-66 uM/kg; type: functional; settings: 0.5 h
Method in brief: (§1)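 Groups of 10 DBA/2 mice of either sex; drug ip (0.1 mL/10 g) as fresh solution in 50% DMSO/50% saline, 30 min before auditory stimulation (12-16 kHz, 109 dB, 60 s or until tonic extension) under perspex dome after 60 s habituation. Latency and incidence of wild running, clonic and tonic phases scored; ED50 (95% confidence limits) by Litchfield-Wilcoxon.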

[2] = Relative lipophilicity of compound; type: physicochemical; settings: reversed-phase TLC, acetone/water 2:1
Method in brief: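 Reversed-phase TLC type lipophilicity: plates dried 105 °C 1 h, mobile phase acetone:water 2:1, 1 µL of 3 mg/mL CHCl3 solution spotted; five runs with varied positions, mean Rf converted as Rm = log[(1/Rf) - 1].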

Mus musculus [3] = assay: Anticonvulsant activity against clonic phase of the audiogenic seizures in DBA / 2 mice 30 min after ip administration at a dose range 10-66 uM/kg; type: functional; settings: 0.5 h; method in brief: as §1
Mus musculus [4] = assay: Anticonvulsant activity against tonic phase of the audiogenic seizures in DBA / 2 mice 30 min after ip administration at a dose range 33-133 uM/kg; type: functional; settings: 0.5 h; method in brief: as §1
Mus musculus [5] = assay: Anticonvulsant activity against clonic phase of the audiogenic seizures in DBA / 2 mice 30 min after ip administration at a dose range 33-133 uM/kg; type: functional; settings: 0.5 h; method in brief: as §1
Mus musculus [6] = assay: Anticonvulsant activity against clonic phase of the audiogenic seizures in DBA / 2 mice 30 min after ip administration at a dose range 10-120 uM/kg; type: functional; settings: 0.5 h; method in brief: as §1
Mus musculus [7] = assay: Anticonvulsant activity against tonic phase of the audiogenic seizures in DBA / 2 mice 30 min after ip administration at a dose range 10-120 uM/kg; type: functional; settings: 0.5 h; method in brief: as §1
[8] = Motor toxicity in 50% of mice on locomotion assessed by Rotarod test following 30 min ip administration; type: organism-based; settings: mouse, in vivo
Method in brief: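 Male Swiss mice (20-26 g, 48-54 days), groups of 10, trained on rotarod (3 cm, 8 rpm); tested 30 min after ip dosing. Impairment = failure to stay on for 2 min; TD50 (95% confidence limits) by Litchfield-Wilcoxon.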

Mus musculus [9] = assay: Anticonvulsant activity against clonic phase of the audiogenic seizures in DBA / 2 mice 30 min after ip administration at a dose range 10-100 uM/kg; type: functional; settings: 0.5 h; method in brief: as §1
Mus musculus [10] = assay: Anticonvulsant activity against tonic phase of the audiogenic seizures in DBA / 2 mice 30 min after ip administration at a dose range 10-100 uM/kg; type: functional; settings: 0.5 h; method in brief: as §1
Mus musculus [11] = assay: Audiogenic seizures after pretreatment with Aniracetam in DBA / 2 mice clonic phase at a dose range of 33-300 uM/kg; type: functional
Method in brief: (§2)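 DBA/2 mice pretreated with aniracetam 50 nmol icv 60 min before auditory testing, with ip 2,3-benzodiazepine; audiogenic clonic and tonic phases scored; ED50 by Litchfield-Wilcoxon.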

Mus musculus [12] = assay: Audiogenic seizures after pretreatment with Aniracetam in DBA / 2 mice tonic phase at a dose range of 33-300 uM/kg; type: functional; method in brief: as §2
Mus musculus [13] = assay: Anticonvulsant activity against the clonic seizures induced by icv injection of AMPA in DBA / 2 mice at a dose range of 10-200 uM/kg; type: functional; settings: central
Mus musculus [14] = assay: Pentylenetetrazole-induced seizures in Swiss mice after 45 min pretreatment at a dose range 10-150 uM/kg; type: functional
Mus musculus [15] = assay: Anticonvulsant activity against the tonic seizures induced by icv injection of AMPA in DBA / 2 mice at a dose range of 10-200 uM/kg; type: functional; settings: central
Mus musculus [16] = assay: Anticonvulsant activity against the maximal electroshock in Swiss mice after 45 minutes pretreatment at a dose range 10-150 uM/kg; type: functional
Method in brief: (§3)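 Swiss mice dosed ip in 50% DMSO/50% saline 45 min before ear-clip electroshock (50 mA, 20 ms pulses, 35 Hz, 400 ms). Protection = abolition of tonic hindlimb extension. Usually 4-5 doses with 8-10 mice each; ED50 (95% confidence limits) by Litchfield-Wilcoxon.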

[17] = Therapeutic index it is the ratio between TD50 and ED50 (from the clonic phase of the audiogenic seizures); settings: read-out: TI
Method in brief: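 Therapeutic index computed as rotarod TD50 divided by ED50 for the clonic phase of audiogenic seizures in DBA/2 mice.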

Mus musculus [18] = species on record: Mus musculus; assay: Audiogenic seizures after concomitant treatment with Flumazenil (8.24 uM) in DBA / 2 mice clonic phase; type: functional
Mus musculus [19] = assay: Pentylenetetrazole-induced seizures in Swiss mice after 45 min pretreatment at a dose range 10-100 uM/kg; type: functional
Method in brief: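 Male Swiss mice (20-26 g), compound ip in 50% DMSO/50% saline 45 min before sc pentylenetetrazole at CD97 (85 mg/kg), then observed 30 min. Protection is absence of clonic spasms lasting at least 5 s. Typically 4-5 doses, 8-10 mice per dose. ED50 with 95% confidence limits by Litchfield and Wilcoxon.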

Mus musculus [20] = species on record: Mus musculus; assay: Audiogenic seizures after concomitant treatment with Flumazenil (8.24 uM) in DBA / 2 mice tonic phase; type: functional
Mus musculus [21] = species on record: Mus musculus; assay: Audiogenic seizures after concomitant treatment with Flumazenil (24.72 uM) in DBA / 2 mice tonic phase; type: functional
Mus musculus [22] = species on record: Mus musculus; assay: Audiogenic seizures after concomitant treatment with Flumazenil (24.72 uM) in DBA / 2 mice clonic phase; type: functional
Mus musculus [23] = assay: Anticonvulsant activity against the maximal electroshock in Swiss mice after 45 minutes pretreatment at a dose range 10-100 uM/kg; type: functional; method in brief: as §3
Mus musculus [24] = assay: Anticonvulsant activity against clonic phase of the audiogenic seizures in DBA / 2 mice 30 min after ip administration at a dose range 33-200 uM/kg; type: functional; settings: 0.5 h; method in brief: as §1
Mus musculus [25] = assay: Anticonvulsant activity against tonic phase of the audiogenic seizures in DBA / 2 mice 30 min after ip administration at a dose range 33-200 uM/kg; type: functional; settings: 0.5 h; method in brief: as §1
Mus musculus [26] = assay: Pentylenetetrazole-induced seizures in Swiss mice after 45 min pretreatment at a dose range 33-200 uM/kg; type: functional
Mus musculus [27] = assay: Anticonvulsant activity against the maximal electroshock in Swiss mice after 45 minutes pretreatment at a dose range 33-200 uM/kg; type: functional; method in brief: as §3

Rm [2]: -0.327
SMILES: COc1cc2c(cc1OC)C(c1cccc(N)c1)=NN(C)C(=O)C2
ED50 (Mus musculus [1]): 30.6 µmol/kg and 9.94 mg/kg | ED50 (Mus musculus [3]): 36.8 µmol/kg and 11.9 mg/kg

Rm [2]: 0.189
SMILES: COc1ccc2c(c1)CC(=O)N(C)N=C2c1ccccc1
ED50 (Mus musculus [4]): 99.1 µmol/kg and 27.8 mg/kg | ED50 (Mus musculus [5]): 117 µmol/kg and 32.8 mg/kg

Rm [2]: 0.052
SMILES: COc1cc2c(cc1OC)C(c1cccc([N+](=O)[O-])c1)=NN(C)C(=O)C2
ED50 (Mus musculus [6]): > 120 µmol/kg and > 44 mg/kg | ED50 (Mus musculus [7]): > 120 µmol/kg and > 44 mg/kg

Rm [2]: -0.031
SMILES: COc1cc2c(cc1OC)C(c1ccc(C#N)cc1)=NN(C)C(=O)C2
ED50 (Mus musculus [6]): > 120 µmol/kg and > 44 mg/kg | TD50 at 0.5 h [8]: > 150 µmol/kg | ED50 (Mus musculus [7]): > 120 µmol/kg and > 44 mg/kg

Rm [2]: -0.673
SMILES: COc1cc2c(cc1OC)C(c1ccc(N(C(C)=O)C(C)=O)cc1)=NN(C(C)=O)C(=O)C2
ED50 (Mus musculus [9]): 56.8 µmol/kg and 24.8 mg/kg | ED50 (Mus musculus [10]): 43.9 µmol/kg and 19.2 mg/kg

Rm [2]: 0
SMILES: COc1cc2c(cc1OC)C(c1ccccc1)=NN(C)C(=O)C2
ED50 (Mus musculus [11]): 259 µmol/kg | ED50 (Mus musculus [9]): 37.8 µmol/kg and 11.7 mg/kg | ED50 (Mus musculus [12]): 197 µmol/kg | ED50 (Mus musculus [13]): 76.1 µmol/kg | TD50 at 0.5 h [8]: 154 µmol/kg | ED50 (Mus musculus [14]): 89.9 µmol/kg | ED50 (Mus musculus [15]): 69.6 µmol/kg | ED50 (Mus musculus [16]): 42.7 µmol/kg | ED50 (Mus musculus [10]): 26.7 µmol/kg and 8.28 mg/kg | therapeutic index (TD50/ED50) [17]: 4.1

Rm [2]: -0.012
SMILES: COc1cc2c(cc1OC)C(c1ccccc1)=NNC(=O)C2
ED50 (Mus musculus [18]): 38.2 µmol/kg | ED50 (Mus musculus [11]): 215 µmol/kg | ED50 (Mus musculus [19]): 68.2 µmol/kg | ED50 (Mus musculus [20]): 35.8 µmol/kg | ED50 (Mus musculus [12]): 157 µmol/kg | ED50 (Mus musculus [13]): 66 µmol/kg | ED50 (Mus musculus [21]): 41.3 µmol/kg | TD50 at 0.5 h [8]: 142 µmol/kg | ED50 (Mus musculus [22]): 50.9 µmol/kg | ED50 (Mus musculus [15]): 42.6 µmol/kg | ED50 (Mus musculus [10]): 31.8 µmol/kg and 9.41 mg/kg | therapeutic index (TD50/ED50) [17]: 4.2 | ED50 (Mus musculus [23]): 35.8 µmol/kg

Rm [2]: 0.017
SMILES: COc1cc2c(cc1OC)C(c1ccc(Cl)cc1)=NNC(=O)C2
ED50 (Mus musculus [24]): 102 µmol/kg and 33.7 mg/kg | ED50 (Mus musculus [25]): 75.3 µmol/kg and 24.8 mg/kg | TD50 at 0.5 h [8]: 240 µmol/kg | ED50 (Mus musculus [26]): 145 µmol/kg | ED50 (Mus musculus [27]): 115 µmol/kg | therapeutic index (TD50/ED50) [17]: 2.3

Rm [2]: -0.052
SMILES: COc1ccc2c(c1)CC(=O)NN=C2c1ccccc1
ED50 (Mus musculus [24]): 75.5 µmol/kg and 20 mg/kg | ED50 (Mus musculus [25]): 64.8 µmol/kg and 17.2 mg/kg | TD50 at 0.5 h [8]: 197 µmol/kg | ED50 (Mus musculus [26]): 98.2 µmol/kg | ED50 (Mus musculus [27]): 73.4 µmol/kg | therapeutic index (TD50/ED50) [17]: 2.6

Source: ChEMBL document CHEMBL1129996, “1-Aryl-3,5-dihydro-4H-2,3-benzodiazepin-4-ones: novel AMPA receptor antagonists” (J Med Chem, 1997)
